The values below come from ChEMBL document CHEMBL3813689, “Discovery of Potent Benzofuran-Derived Diapophytoene Desaturase (CrtN) Inhibitors with Enhanced Oral Bioavailability for the Treatment of Methicillin-Resistant Staphylococcus aureus (MRSA) Infections” (J Med Chem, 2016).

The nature of series [1]: Oral bioavailability in Sprague-Dawley rat at 10 mg/kg administered as single dose. The note with it: in vivo. The class given is ADME, organism-based. The gist of the method: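 Male SD rats, 3 per group, single iv 5 mg/kg or oral 10 mg/kg. Blood sampled 0.083 (iv only), 0.25, 0.5, 1, 2, 4, 6, 8, 24 h postdose; plasma separated at 4 °C, stored −80 °C, analysed within 1 week. Parameters from plasma concentration-time data; F from dose-normalized AUC, oral vs iv.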

A short description of series [2]: Cytotoxicity against human WI38 cells measure after 72 hrs by SRB assay. In kind it is cell-based. As to conditions: WI-38, 72 h. (In SRB staining, fixed cells bind dye roughly in proportion to their protein.)
Series [3] relates to Staphylococcus aureus. In words: Antibacterial activity against Staphylococcus aureus Newman infected Balb/c mouse assessed as reduction of bacterial survival in kidney at 5.2 mg, ip bid administered for 4.5 days followed by bacterial infection measured after 5 days. In kind it is functional. The gist of the method:
(§1)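 Female BALB/c mice, 6–8 weeks, dosed ip with compound in sterile water once and every 12 h for 108 h; water vehicle controls. Challenged 12 h after first dose with 1 × 10^7 CFU Newman by retro-orbital injection. Kidneys and hearts homogenised in PBS/0.1% Triton X-100 and plated on TSA for CFU. n = 13 mice; two-tailed Mann-Whitney.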

The subject of series [4] is Staphylococcus aureus. Briefly: Inhibition of staphyloxanthin pigment formation in methicillin-resistant Staphylococcus aureus USA400 MW2 after 48 hrs by spectrophotometric method. In kind it is functional, organism-based. As to conditions: MW2, 48 h. The gist of the method: (§2)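 MRSA grown in 4 mL TSB with 40 µL compound (2-fold serial dilutions from 20 mM DMSO stock) at 37 °C for 48 h, triplicate. Cells washed twice in PBS, pigment extracted with methanol, OD450 measured; IC50 from dose-response fit.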

The subject of series [5] is Staphylococcus aureus. Briefly: Suppression in survival of methicillin-resistant Staphylococcus aureus Mu50 at 0.05 mM measured after overnight incubation by spectrophotometric method. In kind it is ADME, organism-based. The note with it: 50 µM. The essentials:
(§3)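 Compound from 20 mM DMSO stock diluted in TSB to final 0.2 or 0.05 mM; DMSO growth controls; paraffin overlay. Overnight cultures inoculated to final OD600 ≈ 0.05; incubated at 37 °C overnight with OD600 read every 30 min.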

Series [6] relates to Staphylococcus aureus. In words: Suppression in survival of Staphylococcus aureus Newman at 0.2 mM measured after overnight incubation by spectrophotometric method. In kind it is ADME, organism-based. The note with it: 200 µM. The essentials:
as §3

Series [7] in a line: Aqueous solubility of the compound by HPLC method. The class given is physicochemical. The essentials:
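Calibration with standards at 50, 100, 200, 400 and 800 µg/mL in methanol (peak area vs concentration). 10 mg solid stirred in 1 mL pure water for 24 h, more added if still clear; syringe-filtered, 10 µL injected; solubility read from calibration curve.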

Series [8] concerns Staphylococcus aureus. Briefly: Sensitization of methicillin-resistant Staphylococcus aureus USA400 MW2 to H2O2 assessed as bacterial survival at 1 uM measured after 24 hrs (reference value: 11.7%). The note with it: MW2, 24 h. In kind it is functional.
In series [9] the test system is Staphylococcus aureus. Briefly: Sensitization of methicillin-resistant Staphylococcus aureus Mu50 to immune clearance in human whole blood assessed as reduction in bacterial survival at 1 uM measured after 24 hrs relative to control. The class given is functional. The essentials: (§4)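 Overnight cultures spun down and resuspended in sterile PBS at 1 × 10^7 CFU/mL. 40 µL mixed with 360 µL fresh whole blood from a healthy human volunteer, giving 1 × 10^6 CFU/mL. Incubated 6 h at 37 °C. Surviving CFU counted by plating dilutions on TSA.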

Series [10] concerns Staphylococcus aureus. Briefly: Suppression in survival of methicillin-resistant Staphylococcus aureus USA300 LAC at 0.2 mM measured after overnight incubation by spectrophotometric method. The class given is ADME, organism-based. As to conditions: 200 µM. The gist of the method: as §3
For series [11], the target named is T1, 4,4'-diapophytoene desaturase (4,4'-diaponeurosporene-forming) (Staphylococcus aureus (strain Newman), UniProt O07855).
T1 sequence (O07855 whole entry): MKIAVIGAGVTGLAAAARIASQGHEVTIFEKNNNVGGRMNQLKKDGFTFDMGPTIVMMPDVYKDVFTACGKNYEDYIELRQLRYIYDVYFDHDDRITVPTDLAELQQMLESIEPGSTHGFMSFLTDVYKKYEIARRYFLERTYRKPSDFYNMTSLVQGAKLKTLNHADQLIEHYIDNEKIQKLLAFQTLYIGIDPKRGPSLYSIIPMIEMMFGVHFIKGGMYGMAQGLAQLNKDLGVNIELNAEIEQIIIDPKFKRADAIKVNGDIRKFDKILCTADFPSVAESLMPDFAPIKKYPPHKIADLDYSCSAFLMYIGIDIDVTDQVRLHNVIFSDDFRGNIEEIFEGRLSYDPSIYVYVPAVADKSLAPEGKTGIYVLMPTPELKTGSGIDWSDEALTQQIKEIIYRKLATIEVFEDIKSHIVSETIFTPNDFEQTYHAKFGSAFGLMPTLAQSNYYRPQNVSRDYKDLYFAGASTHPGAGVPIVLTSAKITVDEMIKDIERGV
In words: Inhibition of Staphylococcus aureus Newman 6His-tagged CrtN expressed in Escherichia coli BL21(DE3) using diapophytoene as substrate assessed as pigment formation after overnight incubation by spectrophotometric method. More on the design: species or system Staphylococcus aureus subsp. aureus str. Newman. The essentials: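 Lysate of E. coli BL21(DE3) expressing 6His-CrtN (IPTG 0.5 mM, 16 °C overnight), ~1.41 mg CrtN per reaction, with diapophytoene–phosphatidylcholine emulsion in 0.02 M HEPES pH 7.5 plus FAD. Anaerobic via glucose oxidase 20 U/mL, catalase 20000 U/mL, glucose 2 mM (final). Started with lysate, overnight at 37 °C; triplicate.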

Series [12] deals with Staphylococcus aureus. In words: Suppression in growth of methicillin-resistant Staphylococcus aureus Mu50 at 0.05 mM measured after overnight incubation by spectrophotometric method. In kind it is organism-based. As to conditions: 50 µM. The gist of the method: as §3
The test system of series [13] is Staphylococcus aureus. Briefly: Antibacterial activity against Staphylococcus aureus Newman infected Balb/c mouse assessed as reduction of bacterial survival in heart at 5.2 mg, ip bid administered for 4.5 days followed by bacterial infection measured after 5 days. In kind it is functional. The gist of the method:
as §1

Series [14] relates to Staphylococcus aureus. In words: Sensitization of Staphylococcus aureus USA300 LAC to immune clearance in human whole blood assessed as reduction in bacterial survival at 1 uM […] relative to control. The class given is functional.
Series [15] deals with Staphylococcus aureus. In words: Antibacterial activity against Staphylococcus aureus Mu50 infected Balb/c mouse assessed as reduction of bacterial survival in kidney at 5.2 mg, ip bid administered for 4.5 days followed by bacterial infection measured after 5 days. The class given is functional.
The subject of series [16] is Staphylococcus aureus. Briefly: Sensitization of methicillin-resistant Staphylococcus aureus USA400 MW2 to immune clearance in human whole blood assessed as reduction in bacterial survival at 1 uM measured after 24 hrs relative to control. In kind it is functional. The gist of the method: as §4
Series [17] has as its system Staphylococcus aureus. In words: Sensitization of Staphylococcus aureus Newman to H2O2 assessed as reduction in bacterial survival at 1 uM measured after 24 hrs relative to control. The class given is functional. The gist of the method: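 Strains grown 24 h in TSB with or without inhibitor, washed twice in PBS, then diluted to 4 × 10^6 CFU per 250 µL reaction. H2O2 added to a final 1.5%. Tubes sealed and held 30 min at 37 °C. Reaction stopped with 1000 U/mL catalase. Survivors counted as CFU by serial dilution on TSA plates and compared with untreated (mock) bacteria.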

Another series relates to Trichophyton rubrum. Briefly: Antifungal activity against Trichophyton rubrum measured after 7 days by serial dilution method. In kind it is functional. The essentials: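 Broth serial dilution MIC per NCCLS in RPMI 1640 buffered with 0.165 M MOPS; compounds in DMSO diluted in medium. Dermatophytes incubated at 28 °C, read at 7 days. MIC taken as lowest concentration giving ≥80% growth inhibition versus control (turbidity).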

Series [18] concerns Staphylococcus aureus. Briefly: Inhibition of staphyloxanthin pigment formation in methicillin-resistant Staphylococcus aureus Mu50 after 48 hrs by spectrophotometric method. The class given is functional, organism-based. The note with it: Mu50, 48 h. The essentials: as §2

Molecule `CN(C/C=C/c1ccc(C(F)(F)F)cc1)Cc1cccc2ccoc12.Cl` returned a bioavailability in series [1] of 42.2%. Moreover, the IC50 in series [2] stood at 47900 nM; with Staphylococcus aureus [4] it was 5.45 nM; in [11] it was 339 nM; in the series with Staphylococcus aureus [18], 0.38 nM. For the same molecule, the Activity in the series on Staphylococcus aureus [3] was 0.85 deltalog10CFU; with Staphylococcus aureus [5], “Non-toxic”; in the series on Staphylococcus aureus [6], “Non-toxic”; with Staphylococcus aureus [10], “Non-toxic”; in the series with Staphylococcus aureus [12], “Non-toxic”; with Staphylococcus aureus [13], 1.01 deltalog10CFU. Further, the Activity in the series with Staphylococcus aureus [15] is given as 1.11 deltalog10CFU. The solubility in series [7] stood at 10000 µg/mL. Also, the survival at 1 µM in the series with Staphylococcus aureus [8] is 0.6%. Further, the “fold change (FC)” value with Staphylococcus aureus [9] was 5; in the series with Staphylococcus aureus [14], 10; in the series on Staphylococcus aureus [16], 8; with Staphylococcus aureus [17] it was 30. Further, the MIC80 in the series on Trichophyton rubrum stood at 16 µg/mL.

Usually bioavailability stands for dose-corrected exposure relative to a reference, in per cent. One may read the IC50 as the concentration at which inhibition is half-maximal. As a reminder, the solubility is the dissolved amount per volume that the medium holds. Lower therefore signals little dissolved substance. As usually defined, the MIC80 is the lowest concentration that inhibits either 80% of growth or 80% of the strains tested, depending on the study.
